Test results as given in paper PMC6536312 (Bioorganic & medicinal chemistry, 2019).
Read-outs that look alike come from different tables or passages of the source.

How the values were obtained:
[1] = tested on: MDA-MB-231 cells; experiment: Cell viability study; assay type: cell-based, human
In short: (§1)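 Cells were maintained in high-glucose GlutaMax DMEM with 10% heat-inactivated FBS. They were seeded at 20,000/well, left overnight in 5% FBS medium, then dosed in 1:9 DMSO/acetone against vehicle controls, redosed every 24 h for the 48 h and 72 h runs. Resazurin (0.02% in PBS) was added for 2-3 h, read at ex 560/em 590 nm. IC50 came from nonlinear regression of log concentration versus % control.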

[2] = biological target: T1, σ2 receptor (Rattus norvegicus, UniProt Q5U3Y7); settings: previously reported; cited from earlier work
T1 sequence (Q5U3Y7 1-176): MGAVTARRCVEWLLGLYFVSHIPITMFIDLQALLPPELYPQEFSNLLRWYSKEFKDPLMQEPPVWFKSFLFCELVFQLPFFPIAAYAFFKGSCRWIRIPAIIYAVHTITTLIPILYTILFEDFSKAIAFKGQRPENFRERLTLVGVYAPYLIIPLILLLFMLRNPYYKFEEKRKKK

[3] = tested on: Panc-1 cells; experiment: Cell viability study; assay type: cell-based, human
In short: as §1

[4] = biological target: σ1 receptor (Cavia porcellus, UniProt Q60492); experiment: Radioligand binding assay at sigma-1 receptor
[5] = biological target: T1, σ2 receptor; experiment: Radioligand binding assay at sigma-2 receptor; settings: for fold lower affinity at the σ2 receptor than compound 3: vs compound 3

σ1 receptor, sequence (Q60492 whole entry): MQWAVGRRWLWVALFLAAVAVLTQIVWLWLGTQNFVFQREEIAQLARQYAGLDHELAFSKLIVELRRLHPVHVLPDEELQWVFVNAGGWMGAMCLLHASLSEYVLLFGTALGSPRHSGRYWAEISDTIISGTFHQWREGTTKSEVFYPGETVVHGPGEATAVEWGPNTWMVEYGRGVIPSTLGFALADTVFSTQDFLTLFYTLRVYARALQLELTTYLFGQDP

N.N.[Cl][Pt][Cl] [Cisplatin]
IC50 ([1]; read-out: IC50 (48 h), cell viability, MDA-MB-231, 48 h treatment): 50 ± 9.8 µM | IC50 ([1]; read-out: IC50 (72 h), cell viability, MDA-MB-231, 72 h treatment): 64.2 ± 4.3 µM

O=C(CCCN1CCCN(c2ccc(Cl)cc2)CC1)c1ccc(F)cc1 [Compound 1, 4-(4-(4-chlorophenyl)-1,4-diazepan-1-yl)-1-(4-fluorophenyl)butan-1-one]
Ki(σ1)/Ki(σ2) [2]: 4.3 | IC50, cell viability [3]: sub-micromolar

O=C1c2ccc(F)cc2CC1CCN1CCCN(c2ccc(Cl)cc2)CC1 (stereo not shown) [Compound 3]
fold lower affinity for the σ1 receptor compared to compound 1 ([4]; vs compound 1): more than 2 fold | fold higher affinity for σ2 receptor compared to compound 1 ([5]; vs compound 1): greater than 9 fold

O=C1c2ccccc2CC1CCN1CCCN(c2ccc(Cl)cc2)CC1 (stereo not shown) [Compound 4, 2-(2-(4-(4-chlorophenyl)-1,4-diazepan-1-yl)ethyl)-2,3-dihydro-1H-inden-1-one]
fold higher affinity than compound 3 at the σ1 receptor ([4]; vs compound 3): 3 fold | fold lower affinity at the σ2 receptor than compound 3 [5]: over 7 fold

O=C1c2ccc(Cl)cc2CC1CCN1CCCN(c2ccc(Cl)cc2)CC1 (stereo not shown) [Compound 8, 5-chloro-2-(2-(4-(4-chlorophenyl)-1,4-diazepan-1-yl)ethyl)-2,3-dihydro-1H-inden-1-one]
fold lower affinity at the σ2 receptor than compound 3 [5]: over 31 fold

O/N=C(\CCCN1CCCN(c2ccc(Cl)cc2)CC1)c1ccc(F)cc1 [Compound 12, 4-(4-(4-chlorophenyl)-1,4-diazepan-1-yl)-1-(4-fluorophenyl)butan-1-one oxime]
IC50, cell viability [3]: sub-micromolar
